Laboratory results: PubChem BioAssay AID463104 (Sanford-Burnham Center for Chemical Genomics, 2010)
Among all 330,000 compounds or so, about 1,100 (0.33%) were called active.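 Rule for the calls: active = versus positive control, 20 µM dose yields 30% or more activation; inactive = the rest.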 Many of the other results were omitted from the sample, so actives are more common in it than they were.

Experiment: activators of adaptive XBP1 UPR arm, primary screen, cell-based, CHO-XBP1 luciferase reporter, luminescence, uHTS (AID 463104);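 note: 100% = tunicamycin at 10 µg/mL and 0% = DMSO only wells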
Conditions: IRE1-XBP1 UPR activation, at 20 µM, hits give high values, percent of tunicamycin response, DMSO as zero
Procedure, shortened: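 Test system: CHO-XBP1 luciferase reporter cells | Buffer or medium: Serum-containing F12 medium, 10% FBS | Schedule: 6 h compound exposure at 37 °C, 5% CO2 | Detection: Steady-Glo luciferase glow luminescence, 10 min after reagent addition | Read-out basis: Activation, % of tunicamycin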

activation, inactive:
Nc1ccc(OCC(O)C[n+]2ccc(CCS(=O)(=O)[O-])cc2)cc1 (configuration not stated) -2.33%
Cc1csc(NC(=O)C2CCCN2C(=O)OCC(C)C)n1 (configuration not stated) -2.24%
Cc1noc(C)c1S(=O)(=O)Nc1cc(C(F)(F)F)ccc1N1CCOCC1 -0.99%
CC1CCN(Cc2nc3c(c(=O)n(C)c(=O)n3C)n2CCc2ccccc2)CC1 -0.91%
COc1ccccc1N(CC(=O)N/N=C(\C)c1ccccc1O)S(=O)(=O)c1ccc(C)cc1 -4.87%
CCCCC(O)(CCCC)C(=O)NN(C(=O)CCl)c1ccccc1 -0.49%
O=c1c2ccccc2nc2n1C(CSCc1cccc(C(F)(F)F)c1)CS2 (configuration not stated) -4.03%
COc1ccc(CN2C(CC(=O)Nc3cccnc3)c3ccc(C(F)(F)F)cc3S2(=O)=O)cc1 (configuration not stated) -0.27%
Cc1cc(C)c(C#N)c(SCC(=O)Nc2ccccc2)n1 -0.84%
CCN1N=C(c2ccccc2)CCC1=O 0.24%
O=C(COC(=O)c1ccccn1)Nc1cccc2ccccc12 -3.78%
COCCNC(=S)c1ccc(OC)cc1 -1.99%
CCN(CC)C(=O)CSC1c2ccccc2C(=O)N1c1ccccc1 (configuration not stated) 0.81%
Cn1c(SCC(=O)N/N=C/c2ccc(O)c(O)c2)nc2ccccc21 20.8%
O=C(NCCCN1CCCCC1)c1ccc2c(c1)NC(=O)C(N1CCOCC1)S2 (configuration not stated) -1.68%
C=CCn1c(SCc2ccccc2)nc2c1c(=O)[nH]c(=O)n2C 5.46%
Cc1nonc1NC(=O)CSc1nc2ccccc2cc1C#N -3.02%
Nc1nc(NCC2CCCO2)nc(Nc2ccccc2F)c1[N+](=O)[O-] (configuration not stated) 1.61%
COc1ccc2sc(N(CCCN(C)C)C(=O)c3ccc(S(=O)(=O)N(C)C4CCCCC4)cc3)nc2c1 1.32%
Cc1cc(NC(=O)Nc2c[nH]c(=O)[nH]c2=O)ccc1Br -0.89%
CCN1C(=NCCc2cccnc2)N[C@@H](c2ccccc2)[C@H](C(=O)OC)[C@H]1C 0.09%
O=C(NC1CC1)c1ccc(-c2ccccc2)cc1 0.87%
CN1CCN(CCCNC(=O)c2ccc(/C=C3\Oc4ccccc4N(Cc4ccc(Cl)cc4)C3=O)cc2)CC1 13.7%
Nc1ccc(S(=O)(=O)Nc2nccc(/C=C/c3ccc(Br)s3)n2)cc1 -1.07%
CCOC(=O)C(C)n1cnc2c(nnn2-c2cccc(OC)c2)c1=O (configuration not stated) -2.11%
O=C(Nc1nnc(-c2ccccc2F)s1)c1ccccc1F 4.27%
COc1cc(C(=O)NCC(c2ccco2)N2CCCC2)ccc1OCc1ccccc1 (configuration not stated) -1.2%
Cc1ccc(SC(CC(=O)c2ccc(C(C)(C)C)cc2)C(=O)O)cc1 (configuration not stated) 0.27%
COc1cc(N=Cc2c(O)c3ccccc3oc2=O)c(OC)cc1Cl -0.88%
CCc1nc(C)cn1S(=O)(=O)c1cc(OC)c(C)cc1C -2.38%
CCOC(=O)COn1c(=O)c(-c2ccc(OCC)cc2)[n+]([O-])c2ccccc21 0.06%
CCCC(=O)Nc1ccc(C(=O)N/N=C/c2ccc[nH]2)cc1 -1.43%
COc1cc(OC)c(C(=O)OC(C)C(=O)Nc2cc(C(F)(F)F)ccc2Cl)cc1OC (configuration not stated) 1.27%
O=C(NCC(=O)N1CCN(c2ncc(C(F)(F)F)cc2Cl)CC1)c1ccc(Br)o1 -1.88%
Cc1ccc(N2C(=O)CC(Nc3cccc4ccccc34)C2=O)cc1 (configuration not stated) -0.83%
CN(C)C(=O)CCc1ccc2c3c([nH]c2c1)[C@]1(C)[C@@H](C(=O)N2CCCCC2)C[C@H](CC(=O)NCCC2=CCCCC2)C(=O)N1CC3 -0.99%
CSc1nc2c(c(=O)[nH]1)C(c1cccc(Cl)c1Cl)CC(=O)N2 (configuration not stated) -1.96%
O=C(O)CCC(=O)NCc1ccc(C(=O)O)cc1 -0.32%
CN(Cc1ccccc1)CC(O)COc1ccc(CNCc2cc3ccccc3s2)cc1 (configuration not stated) -0.93%
CC(=NCc1ccc2c(c1)OCO2)C1=C(O)c2ccccc2C1=O 1.05%
COc1cccc(NC(=O)C(Sc2nnnn2C)c2ccccc2)c1 (configuration not stated) -3.49%
CC(C)NC(=O)CCCn1c(=S)[nH]c2cc3c(cc2c1=O)OCO3 0.7%
COc1ccc(-c2c(NC(=O)c3ccco3)oc3ccc(Cl)cc3c2=O)cc1 -2.76%
CC(C)N(C(=O)[C@H]1C[C@H](CC(=O)NCCC2=CCCCC2)C(=O)N2CCc3c([nH]c4cc(CCC(=O)N(C)C)ccc34)[C@]12C)C(C)C -2.39%
COc1ccc(C(=O)COC(=O)CNC(=O)c2cccs2)cc1Br 0.35%
CNC(=S)N/N=C/c1cn(Cc2ccc(C)cc2)c2ccccc12 -0.8%
CN(c1ccccc1)S(=O)(=O)c1cccc(NC(=O)Cc2ccc(Cl)cc2)c1 -1.79%
CCCOc1cccc(C(=O)Nc2nnn(CCC)n2)c1 0.81%
Cc1cccc(C)c1NC(=O)C1(N(C(=O)c2ccccn2)c2ccc(O)cc2)CCCCC1 -2.28%
COc1ccc(OC)c(S(=O)(=O)N2CCCC(C(=O)N3CCC(C(N)=O)CC3)C2)c1 (configuration not stated) 0.16%
Cc1ccc(C)c(NC(=O)c2ccc3nccnc3c2)c1 0.85%
COc1cc(NC(=O)CSc2nnc3ccc(-c4ccncc4)nn23)cc(OC)c1 4.51%
Cc1ccc(C)c(N2CCN(C(=O)CCCCCn3c(=S)[nH]c4ccc(N5CCOCC5)cc4c3=O)CC2)c1 -5.18%
Cc1ccc2nnn(Cc3cccc(C(C)(C)C)c3O)c2c1 -2.21%
O=C(Nc1ccc(S(=O)(=O)N2CCc3ccccc3C2)cc1)c1ccccc1 -1.11%
COCCNC(=O)c1ccc(Cn2c(SCC(=O)NCC3CCCO3)nc3ccc(Br)cc3c2=O)cc1 (configuration not stated) -6.18%
CCn1c2ccccc2c2cc(NC(=S)N3CCOCC3)ccc21 -1.32%
Cc1cc(N2CCOCC2)nc2ccc(NC(=S)N3CCN(Cc4ccccc4)CC3)cc12 -2.17%
O=C(COC(=O)Cc1ccc(Br)cc1)Nc1c(F)c(F)c(F)c(F)c1F 0.94%
CCOC(=O)N1CCN(CC(=O)n2c(C)c(C)c3ccccc32)CC1 1.59%
Cc1ccc(CS(=O)(=O)CCC(=O)NCc2ccc(F)cc2)cc1 -1.62%
Cc1ccc(OCC(=O)Nc2ccc(C(=O)O)cc2NC(=O)COc2ccc(C)c(C)c2)cc1C -6.86%
N#C/C(=C\c1ccc(O)c(O)c1)C(=O)NCc1ccccc1 21.5%
CCOc1ccccc1C1CC(c2cccc(NS(C)(=O)=O)c2)=NN1C(=O)c1ccccc1 (configuration not stated) -3.45%
COc1ccc(C(=O)N2CCN(c3ncccn3)CC2)cc1S(=O)(=O)N1CCOCC1 1.37%
C=CCO/N=C(\C)c1c(O)c(C)c(-c2ccccc2)n(-c2ccccc2)c1=O -1.96%
CCC1CCCCN1S(=O)(=O)Cc1ccccc1Cl (configuration not stated) -1.25%
COc1ncnc2c1N=C1CC(C)(C)CC(N)=C1S2 -0.91%
O=C(CNC(=O)c1cccnc1)N/N=C/c1cc(Br)c(O)c(Br)c1 -5.3%
CCSc1nnc(-c2cc3c(s2)-c2ccccc2CC3)o1 3.74%

activation, active:
COc1ccc(Nc2cc(C)nc(-n3nc(C)cc3C)n2)cc1 121%
COC(=O)Cc1csc(/N=C/c2c(O)n(-c3cccc(C(F)(F)F)c3)c(=O)c3ccccc23)n1 46.3%
Cc1ccc(S/C(=N\S(=O)(=O)c2ccc(Cl)cc2)c2ccccc2)cc1 43.5%
COC(=O)c1c(NC(=O)COc2ccc(Cl)cc2Cl)sc2c1CC(C)(C)NC2(C)C 74.2%
OC(CNCC1CCCO1)Cn1c2ccc(Br)cc2c2cc(Br)ccc21 (configuration not stated) 69.6%
O=C(Nc1ccc2nc3n(c(=O)c2c1)CCCCC3)c1ccccc1Cl 45.2%
CC(=O)Nc1ccccc1Sc1ccc2c3c(cccc13)C(=O)N(c1ccc(C)cc1)C2=O 33.8%
N#Cc1ccccc1NC(=O)COc1c(Br)cc(Br)c2cccnc12 116%
CCOC(=O)/C=c1\s/c(=C\c2ccc(C#N)cc2)c(=O)n1CC(=O)Nc1cccc(C)c1C 217%
CCOC(=O)C1=C(O)/C(=C/c2ccc(OCC(=O)Nc3ccc(C)cc3)cc2)N=C1C 51.4%
CCOc1ccc2nc(Cl)c(C3CC(c4ccccc4)=NN3C(=O)c3cccs3)cc2c1 (configuration not stated) 51.3%
CCCCCC(=O)Nc1ccc(C(=O)N/N=C/c2ccc([N+](=O)[O-])cc2)cc1 82.5%
C=CCN(CC=C)S(=O)(=O)c1ccc(C(=O)Nc2nc3c(s2)CCc2ccccc2-3)cc1 35.1%
CCOC(=O)N1CCN(C(=O)c2nn(-c3ccc(C)cc3)c(=O)c3c2c2ccccc2n3C)CC1 34.3%
O=C(COC(=O)/C=C/c1cn(-c2ccccc2)nc1-c1cccnc1)Nc1ccc(Cl)cc1Cl 43.9%
Nc1nc(CC(=O)CSc2ccc(Cl)cc2)nc(Nc2ccc(F)cc2)n1 75%
CCOc1ccc(S(=O)(=O)Nc2cccc(C(=O)NCC3(N4CCCCC4)CCCCC3)c2)cc1 66.6%
